Structures are written as SMILES.

As usually defined, the IC50 is the concentration that gives 50% inhibition. Usually inhibition stands for the drop in the measured response relative to a control, in per cent. Broadly, the half-life is how long it takes for the measured level to halve. As usually defined, the CL/F is clearance divided by bioavailability, as obtained after extravascular dosing. For orientation: clearance means the rate of elimination divided by the concentration. A word on the bioavailability: it is dose-corrected exposure relative to a reference, in per cent.

In series [1] the target is T1, Histamine H4 receptor (Homo sapiens, UniProt Q9H3N8). Put plainly: Displacement of [3H]histamine dihydrochloride from human histamine H4 receptor after 2.5 hrs by scintillation proximity assay. An outline of the steps:
(§1)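 Human H4 receptor-expressing membranes (25 µg) incubated with 20 nM [³H]-histamine dihydrochloride and SPA beads. Buffer: 50 mM Tris pH 7.5, 5 mM EDTA, 0.5% BSA, 1% DMSO. Incubation 2.5 h at room temperature. Non-specific binding taken with excess histamine. Scintillation counting. IC50 from a 6-point semi-log dose-response, duplicate wells.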

Series [2] is described as follows: Metabolic stability in rat microsomes assessed as drug remaining after 10 mins. The format is ADME, Microsome. Conditions: for remaining at 10 min: read-out: Stability. An outline of the steps:
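Compound incubated with rat liver microsomes. Parent remaining measured after 10 min, expressed as percent.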

For series [3], the target named is T1, Histamine H4 receptor. Nature of the series: Inverse agonist activity at human histamine H4 receptor assessed as inhibition of [35S]GTPgammaS binding after 15 mins by scintillation proximity assay. Format: functional. In general terms: GTPγS is a poorly hydrolysed GTP analogue; its binding reports G protein activation.
Series [4] can be described thus: Half life in rat microsomes. Format: ADME, Microsome.
Series [5] concerns the target T1, Histamine H4 receptor. Put plainly: Inverse agonist activity at human histamine H4 receptor assessed as inhibition of [35S]GTPgammaS binding after 15 mins by scintillation proximity assay relative to control. Format: functional. On the set-up: concentration or dose not given beside the values.
For series [6], the target named is T1, Histamine H4 receptor. Nature of the series: Displacement of [3H]histamine human recombinant histamine H4 receptor. Summed up: as §1
Series [7] addresses Histamine H1 receptor (Homo sapiens, UniProt P35367). Put plainly: Binding affinity to histamine H1 receptor.
For series [8], the target named is Histamine H2 receptor (Homo sapiens, UniProt P25021). Put plainly: Binding affinity to histamine H2 receptor.
A short description of series [9]: Clearance in rat at 5 mg/kg, po. Format: ADME, organism-based. Details: dose 5 mg/kg, route oral. To be noted: in vivo. Summed up:
(§2)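 Rat pharmacokinetic study with oral dosing at 5 mg/kg.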

Series [10] in a line: Volume of distribution in dog. To be noted: in vivo. Format: ADME, organism-based, Canis lupus familiaris.
A short description of series [11]: Clearance in Cynomolgus monkey. The format is ADME, organism-based, Macaca fascicularis. To be noted: in vivo.
The nature of series [12]: Oral bioavailability in rat at 5 mg/kg. Format: ADME, organism-based. Conditions: in vivo. An outline of the steps: as §2
Series [13] deals with Rattus norvegicus. Put plainly: Volume of distribution in rat at 5 mg/kg, po. The format is ADME, organism-based. On the set-up: dose 5 mg/kg, route oral. Conditions: in vivo. Summed up:
as §2

The nature of series [14]: Oral bioavailability in dog. The format is ADME, organism-based, Canis lupus familiaris. Conditions: in vivo.
The nature of series [15]: Clearance in dog. To be noted: in vivo. Format: ADME, organism-based, Canis lupus familiaris.
The target in series [16] is Histamine H3 receptor (Homo sapiens, UniProt Q9Y5N1). Nature of the series: Binding affinity to histamine H3 receptor.
Series [17] is described as follows: Volume of distribution in Cynomolgus monkey. Format: ADME, organism-based, Macaca fascicularis. To be noted: in vivo.
A short description of series [18]: Oral bioavailability in Cynomolgus monkey. The format is ADME, organism-based, Macaca fascicularis. Conditions: in vivo.
Series [19] addresses T2, CYP1A2 (Homo sapiens, UniProt P05177).
T2 sequence (P05177 whole entry): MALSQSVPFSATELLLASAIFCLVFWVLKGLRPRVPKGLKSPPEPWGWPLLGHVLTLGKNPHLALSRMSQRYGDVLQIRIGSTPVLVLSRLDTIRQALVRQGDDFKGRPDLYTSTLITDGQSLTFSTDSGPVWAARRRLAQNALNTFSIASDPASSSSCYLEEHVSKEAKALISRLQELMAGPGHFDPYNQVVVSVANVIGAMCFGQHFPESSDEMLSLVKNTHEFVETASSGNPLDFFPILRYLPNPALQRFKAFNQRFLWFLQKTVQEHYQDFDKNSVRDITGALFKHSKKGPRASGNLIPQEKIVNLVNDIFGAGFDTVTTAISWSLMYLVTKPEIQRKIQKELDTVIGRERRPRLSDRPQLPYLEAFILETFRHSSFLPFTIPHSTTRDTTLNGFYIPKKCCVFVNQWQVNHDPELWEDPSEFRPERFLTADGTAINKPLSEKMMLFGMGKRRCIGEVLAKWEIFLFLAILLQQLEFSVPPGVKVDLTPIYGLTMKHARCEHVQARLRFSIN
Put plainly: Inhibition of CYP1A2 at 1 uM. Format: ADME. An outline of the steps:
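CYP1A2 inhibition tested at 1 µM. Percent inhibition reported.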

T1 sequence (Q9H3N8 whole entry): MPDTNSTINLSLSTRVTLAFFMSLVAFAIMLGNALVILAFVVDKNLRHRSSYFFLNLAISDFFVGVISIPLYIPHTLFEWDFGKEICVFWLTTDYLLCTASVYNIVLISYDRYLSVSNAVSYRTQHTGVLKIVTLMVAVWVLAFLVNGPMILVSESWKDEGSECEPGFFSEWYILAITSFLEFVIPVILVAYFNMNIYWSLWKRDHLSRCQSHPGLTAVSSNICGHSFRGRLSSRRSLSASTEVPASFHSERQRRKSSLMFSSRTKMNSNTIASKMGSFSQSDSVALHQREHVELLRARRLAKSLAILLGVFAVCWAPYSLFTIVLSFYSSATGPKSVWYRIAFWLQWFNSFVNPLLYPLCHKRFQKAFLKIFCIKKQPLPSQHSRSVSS
Histamine H1 receptor, sequence (P35367 whole entry): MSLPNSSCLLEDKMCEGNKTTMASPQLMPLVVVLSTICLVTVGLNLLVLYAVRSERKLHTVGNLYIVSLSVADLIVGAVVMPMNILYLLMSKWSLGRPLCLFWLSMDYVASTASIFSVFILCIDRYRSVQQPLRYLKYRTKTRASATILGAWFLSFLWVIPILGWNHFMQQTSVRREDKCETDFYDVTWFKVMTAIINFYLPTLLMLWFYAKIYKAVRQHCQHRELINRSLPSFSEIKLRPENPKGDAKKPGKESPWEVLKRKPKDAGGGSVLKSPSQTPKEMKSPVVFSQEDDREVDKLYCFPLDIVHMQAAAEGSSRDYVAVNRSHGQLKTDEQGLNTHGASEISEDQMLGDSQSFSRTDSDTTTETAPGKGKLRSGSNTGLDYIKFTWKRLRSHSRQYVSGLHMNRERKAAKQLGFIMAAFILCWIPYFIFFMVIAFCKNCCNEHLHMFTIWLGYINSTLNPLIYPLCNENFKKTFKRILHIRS
Histamine H2 receptor, sequence (P25021 whole entry): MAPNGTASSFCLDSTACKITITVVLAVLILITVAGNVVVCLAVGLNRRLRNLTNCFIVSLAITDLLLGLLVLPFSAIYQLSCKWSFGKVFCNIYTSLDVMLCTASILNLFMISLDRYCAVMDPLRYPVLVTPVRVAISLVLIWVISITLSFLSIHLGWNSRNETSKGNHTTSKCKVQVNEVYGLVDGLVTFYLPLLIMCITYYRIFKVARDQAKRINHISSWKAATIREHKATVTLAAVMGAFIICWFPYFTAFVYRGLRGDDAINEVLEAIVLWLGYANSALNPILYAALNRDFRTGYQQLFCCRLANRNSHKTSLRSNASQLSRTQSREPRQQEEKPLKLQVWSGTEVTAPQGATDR
Histamine H3 receptor, sequence (Q9Y5N1 whole entry): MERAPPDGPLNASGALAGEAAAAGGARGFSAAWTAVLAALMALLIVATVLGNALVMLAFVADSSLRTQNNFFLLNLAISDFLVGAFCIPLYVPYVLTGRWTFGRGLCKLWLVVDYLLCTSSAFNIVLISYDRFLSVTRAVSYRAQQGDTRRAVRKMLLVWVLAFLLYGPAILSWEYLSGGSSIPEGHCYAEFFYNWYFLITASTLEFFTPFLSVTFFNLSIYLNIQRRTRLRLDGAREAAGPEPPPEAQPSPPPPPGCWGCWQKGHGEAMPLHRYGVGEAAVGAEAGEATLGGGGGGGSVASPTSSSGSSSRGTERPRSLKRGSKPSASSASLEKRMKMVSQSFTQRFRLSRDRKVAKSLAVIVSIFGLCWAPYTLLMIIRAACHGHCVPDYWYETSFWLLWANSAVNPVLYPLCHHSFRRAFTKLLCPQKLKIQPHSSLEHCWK

In series [1], `CCNC1CCN(c2ncnc3c2oc2ccc(Cl)cc23)C1` (stereo not drawn) registered an IC50 greater than 10000 nM.

Take `CN[C@@H]1CCN(c2ncnc3c2oc2ccc(Cl)cc23)C1`: the IC50 in series [1] is 33 nM; in [3] it was 41 nM. In addition, the Stability in series [2] (10 min) came out at 92%. Also, the t1/2 in [4] is given as 19 min.

In the case of `Clc1ccc2oc3c(N4CC5CCCNC5C4)ncnc3c2c1` (stereo not drawn), the IC50 in series [1] stood at 1400 nM.

In series [1], `CC1CN(c2ncnc3c2oc2ccc(Cl)cc23)CCN1C` (stereo not drawn) gave an IC50 of 1900 nM. Besides, the remaining at 10 min in series [2] worked out at 1%.

As for `CNC1CN(c2ncnc3c2oc2ccc(Cl)cc23)C1`, the IC50 in series [1] was 87 nM; in [3] it was 76 nM. In addition, in series [2], the remaining at 10 min came to 89%. Also, in series [5], the inhibition amounted to 149%.

`CNC1CCN(c2ncnc3c2oc2ccc(Cl)cc23)C1` (stereo not drawn) had an IC50 in [1] of 95 nM. In addition, the remaining at 10 min in series [2] was 80%.

As to `CN[C@@H]1CCN(c2ncnc3c2oc2cc(Cl)ccc23)C1`, in series [1], the IC50 is 171 nM.

In turn, `CNC1CCN(c2ncnc3c2oc2ccc(Cl)cc23)CC1` displayed an IC50 in series [1] greater than 10000 nM.

Take `CN[C@H]1CCN(c2ncnc3c2oc2ccc(Cl)cc23)C1`: the values for the IC50 in series [1] and in [3] were 285 nM and 292 nM, respectively. In [2], the remaining at 10 min amounted to 103%. Moreover, in series [5], the inhibition was determined as 122%. This compound had a half-life in [4] of 73 min.

In series [1], `CN1CCN(c2nc(C3CC3)nc3c2oc2ccc(Cl)cc23)CC1` showed an IC50 of 310 nM. For the same compound, the remaining at 10 min in series [2] turned out to be 8%.

Consider `Clc1ccc2oc3c(N4CCN5CCCC5C4)ncnc3c2c1` (stereo not drawn), for which, in series [1], the IC50 was found to be 236 nM. Besides, in [2], the remaining at 10 min worked out at 0%.

In [1], `CN1CCN(c2nc(C(=O)O)nc3c2oc2ccc(Cl)cc23)CC1` showed an IC50 greater than 10000 nM. In addition, the remaining at 10 min in series [2] is 106%.

Take `CN[C@H]1CCN(c2nc(N)nc3c2oc2ccc(Cl)cc23)C1`: the IC50 in series [1] is 13 nM; in series [3] it was 4 nM. For the same compound, in [2], the remaining at 10 min worked out at 68%. Also, the half-life in [4] is 21 min.

Take `CNC1(C)CCN(c2ncnc3c2oc2ccc(Cl)cc23)C1` (stereo not drawn): the half-maximal inhibitory concentration (IC50) in [1] amounted to 1400 nM.

On to `Cc1nc(N2CCN(C)CC2)c2oc3ccc(Cl)cc3c2n1`, for which the IC50 in [1] is 37 nM. In addition, the remaining at 10 min in series [2] is 0%.

In turn, `CN[C@@H]1CCN(c2nc(C(F)(F)F)nc3c2oc2ccc(Cl)cc23)C1` yielded an IC50 in series [1] of 14200 nM.

As for `CN[C@@H]1CCN(c2ncnc3c2oc2ccc(C(F)(F)F)cc23)C1`, in series [1], the IC50 was 30 nM. Moreover, the remaining at 10 min in series [2] worked out at 59%.

For `CNC1CCN(c2ncnc3c2oc2ccc(C(=O)O)cc23)C1` (stereo not drawn), the IC50 in [1] is greater than 30000 nM. Further, in series [2], the remaining at 10 min came out at 80%.

In series [1], `CN(C)C1CCN(c2ncnc3c2oc2ccc(Cl)cc23)C1` (stereo not drawn) registered an IC50 of 21000 nM. Further, in [2], the remaining at 10 min came out at 18%.

In the case of `CN1CCN(c2ncnc3c2oc2ccc(Cl)cc23)CC1`, the IC50 in series [6] and in series [1] was 19 nM each time. The remaining at 10 min in series [2] amounted to 1%.

In the case of `CNC1CCN(c2ncnc3c2oc2ccc(C#N)cc23)C1` (stereo not drawn), the IC50 in series [1] was determined as 6200 nM. Besides, the remaining at 10 min in series [2] stood at 95%.

For `NC1CCN(c2ncnc3c2oc2ccc(Cl)cc23)C1` (stereo not drawn), the IC50 in [1] turned out to be 126 nM. In [2], the remaining at 10 min amounted to 107%.

In series [1], `CN1CC2CCC1CN2c1ncnc2c1oc1ccc(Cl)cc12` (stereo not drawn) registered an IC50 of 169 nM. In addition, in [2], the remaining at 10 min is 66%.

`COc1nc(N2CCN(C)CC2)c2oc3ccc(Cl)cc3c2n1` yielded an IC50 in series [1] of 90 nM. Also, in series [2], the remaining at 10 min is 13%.

`CN[C@@H]1CCN(c2nc(N)nc3c2oc2ccc(Cl)cc23)C1`: the IC50 in [7] was greater than 30000 nM; in series [8], greater than 30000 nM; in series [1], 1 nM; in [16], 5800 nM; in [3], 3 nM. The compound further came in with a CL/F in series [9] of 117 mL/min/kg. Besides, the figures for the Vd in [10], in [13] and in series [17] were 26 L/kg, 71 L/kg and 25 L/kg, respectively. In addition, the clearance stood at 62 mL/min/kg in series [11] and 52 mL/min/kg in [15]. The bioavailability in [12] was 5%; in [14], 36%; in series [18], 99%. Also, in [2], the remaining at 10 min worked out at 62%. The inhibition in series [5] was found to be 138%. Besides, the inhibition at 1 µM in series [19] stood at 45%. The half-life in series [4] was determined as 13 min.

On to `CN1CCN(c2nc(C(F)(F)F)nc3c2oc2ccc(Cl)cc23)CC1`, for which the IC50 was 83 nM in [1] and 39 nM in series [3]. For the same compound, in series [2], the remaining at 10 min is 7%. For the same compound, in [5], the inhibition was determined as 100%.

The compound `CN[C@@H]1CCN(c2ncnc3c2oc2ccc(C)cc23)C1` showed an IC50 in series [1] of 86 nM. Moreover, the remaining at 10 min in series [2] worked out at 74%.

On to `CC1CN(c2ncnc3c2oc2ccc(Cl)cc23)CC(C)N1C` (stereo not drawn), for which the IC50 in series [1] amounted to 10000 nM.

Compound `CNC1CCN(c2ncnc3c2oc2ccc(-c4ccccc4)cc23)C1` (stereo not drawn) registered an IC50 in series [1] greater than 10000 nM. In addition, the remaining at 10 min in series [2] was 97%.

The compound `CNC1CCN(c2nc(C)nc3c2oc2ccc(Cl)cc23)C1` (stereo not drawn) displayed an IC50 in series [1] of 1600 nM. The remaining at 10 min in series [2] was 95%.

Turning to `CNC1CCCN(c2ncnc3c2oc2ccc(Cl)cc23)C1` (stereo not drawn), the IC50 in series [1] is greater than 10000 nM.

On to `CNC(=O)c1ccc2oc3c(N4CCC(NC)C4)ncnc3c2c1` (stereo not drawn), for which the IC50 in series [1] is greater than 30000 nM.

Take `CN1C2CCC1CN(c1ncnc3c1oc1ccc(Cl)cc13)C2`: the IC50 in series [1] was found to be 440 nM. Moreover, the remaining at 10 min in series [2] is 62%.

For the compound `CN1C[C@@H]2C[C@H]1CN2c1ncnc2c1oc1ccc(Cl)cc12`, the values for the IC50 in [1] and in [3] were 111 nM and 70 nM, respectively. The remaining at 10 min in series [2] was found to be 75%. The inhibition in series [5] came to 105%.

The compound `CN1CCN(c2nc(-c3ccccc3)nc3c2oc2ccc(Cl)cc23)CC1` showed an IC50 in [1] greater than 30000 nM. Also, the remaining at 10 min in series [2] came out at 40%.

Regarding `CN1CCN(c2nc(O)nc3c2oc2ccc(Cl)cc23)CC1`, the IC50 in series [1] stood at 1000 nM. In addition, the remaining at 10 min in series [2] is 83%.

These data come from ChEMBL document CHEMBL1156992, “Identification and hit-to-lead exploration of a novel series of histamine H4 receptor inverse agonists” (Bioorg Med Chem Lett, 2010).
